Where “and” joins values, the source holds several entries; their conditions need not be identical. Equal values may be shown once. Marks after values point to notes of the source that are not given here.
Tests used:
[1] = system: SULT2A1, nicotinamide N-methyltransferase; conditions: cited from earlier work
[2] = Safety: treatment-emergent adverse events, multiple-dose study; format: in vivo, human; conditions: for Alanine aminotransferase increased / Any TEAE / Aspartate aminotransferase increased / Blood creatinine phosphokinase increased / Diarrhea / Feeling abnormal / Headache / Hot flush / Malaise / Neutrophil count decreased / Rash / White blood cell count increased: Japanese
Outline: (§1)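 Adverse events were monitored throughout the study in subjects randomized 3:1 to test compound or placebo. Single-dose subjects were discharged on day 3 and returned on day 7; twice-daily subjects were discharged on day 10 and returned on day 13. Events were coded by System Organ Class and preferred term (MedDRA 12.1). The investigator assessed relatedness and graded severity as mild, moderate or severe.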

STAT5 phosphorylation = assay: Inhibition of STAT5 phosphorylation in IL-2-stimulated CD3-positive lymphocytes; format: in vivo, human; conditions: single doses 20–200 mg, Japanese and Caucasian
[3] = cited from earlier work
[4] = Safety: treatment-emergent adverse events, single-dose study; format: in vivo, human
Outline: as §1

[5] = system: peripheral lymphocyte subsets; assay: Peripheral lymphocyte subsets by flow cytometry, multiple-dose study; format: in vivo, human; conditions: 100 mg, 72 h after twice-daily dosing on day 7
[6] = Single-dose pharmacokinetics; format: in vivo, human; conditions: for CL/F, Mean (SD) / Aelast%, Mean (SD) / Aelast, Mean (SD): fasted; for Aelast%, Mean (SD) / Aelast, Mean (SD): urine
Multiple-dose = format: in vivo, human; conditions: for AUC: AUC12, Mean (SD); for Cmax: Mean (SD); for Tmax: Median; for Ae12%, Mean (SD) / Ae12, Mean (SD): urine
[7] = single- and multiple-dose studies
[8] = Caucasian, single dose 20 mg (n = 6)
[9] = Caucasian, single dose 60 mg (n = 6)
[10] = Caucasian, single dose 200 mg (n = 6)
[11] = Japanese, single dose 20 mg (n = 6)
[12] = Japanese, single dose 60 mg (n = 6)
[13] = Japanese, single dose 200 mg (n = 6)
[14] = Caucasian, single oral dose 20 mg
[15] = Caucasian, single oral dose 60 mg
[16] = Caucasian, single oral dose 200 mg
[17] = Japanese, single oral dose 20 mg
[18] = Japanese, single oral dose 60 mg
[19] = Japanese, single oral dose 200 mg
[20] = male, human, plasma, oral, 10 mg, Japanese, 10 mg bid, Day 1
[21] = male, human, plasma, oral, 10 mg, Japanese, 10 mg bid, Day 7
[22] = male, human, plasma, oral, 30 mg, Japanese, 30 mg bid, Day 1
[23] = male, human, plasma, oral, 30 mg, Japanese, 30 mg bid, Day 7
[24] = male, human, plasma, oral, 100 mg, Japanese, 100 mg bid, Day 1
[25] = male, human, plasma, oral, 100 mg, Japanese, 100 mg bid, Day 7

NC(=O)c1cnc2[nH]ccc2c1N[C@@H]1[C@@H]2CC3C[C@H]1C[C@@](O)(C3)C2 [peficitinib, Peficitinib]
metabolizing enzymes [1]: metabolized by the sulfotransferase (SULT) isoenzyme, SULT2A1, and the methyltransferase isoenzyme, nicotinamide N-methyltransferase
Alanine aminotransferase increased ([2]; 10 mg bid for 7 days (n = 6)): 1 (16.7)^b n (%)
Any TEAE ([2]; 10 mg bid for 7 days (n = 6)): 2 (33.3) n (%)
Aspartate aminotransferase increased ([2]; 10 mg bid for 7 days (n = 6)): 1 (16.7)^b n (%)
Blood creatinine phosphokinase increased ([2]; 10 mg bid for 7 days (n = 6)): 1 (16.7)^b n (%)
Diarrhea ([2]; 10 mg bid for 7 days (n = 6)): 0 n (%)
Feeling abnormal ([2]; 10 mg bid for 7 days (n = 6)): 1 (16.7)^b n (%)
Headache ([2]; 10 mg bid for 7 days (n = 6)): 1 (16.7)^b n (%)
Hot flush ([2]; 10 mg bid for 7 days (n = 6)): 1 (16.7)^b n (%)
Malaise ([2]; 10 mg bid for 7 days (n = 6)): 0 n (%)
Neutrophil count decreased ([2]; 10 mg bid for 7 days (n = 6)): 0 n (%)
Rash ([2]; 10 mg bid for 7 days (n = 6)): 0 n (%)
White blood cell count increased ([2]; 10 mg bid for 7 days (n = 6)): 1 (16.7)^b n (%)
Alanine aminotransferase increased ([2]; 30 mg bid for 7 days (n = 6)): 0 n (%)
Any TEAE ([2]; 30 mg bid for 7 days (n = 6)): 3 (50.0) n (%)
Aspartate aminotransferase increased ([2]; 30 mg bid for 7 days (n = 6)): 0 n (%)
Blood creatinine phosphokinase increased ([2]; 30 mg bid for 7 days (n = 6)): 0 n (%)
Diarrhea ([2]; 30 mg bid for 7 days (n = 6)): 1 (16.7)^b n (%)
Feeling abnormal ([2]; 30 mg bid for 7 days (n = 6)): 0 n (%)
Headache ([2]; 30 mg bid for 7 days (n = 6)): 0 n (%)
Hot flush ([2]; 30 mg bid for 7 days (n = 6)): 0 n (%)
Malaise ([2]; 30 mg bid for 7 days (n = 6)): 0 n (%)
Neutrophil count decreased ([2]; 30 mg bid for 7 days (n = 6)): 0 n (%)
Rash ([2]; 30 mg bid for 7 days (n = 6)): 1 (16.7)^b n (%)
White blood cell count increased ([2]; 30 mg bid for 7 days (n = 6)): 2 (33.3)^d n (%)
Alanine aminotransferase increased ([2]; 100 mg bid for 7 days (n = 6)): 1 (16.7)^b n (%)
Any TEAE ([2]; 100 mg bid for 7 days (n = 6)): 4 (66.7) n (%)
Aspartate aminotransferase increased ([2]; 100 mg bid for 7 days (n = 6)): 0 n (%)
Blood creatinine phosphokinase increased ([2]; 100 mg bid for 7 days (n = 6)): 0 n (%)
Diarrhea ([2]; 100 mg bid for 7 days (n = 6)): 0 n (%)
Feeling abnormal ([2]; 100 mg bid for 7 days (n = 6)): 0 n (%)
Headache ([2]; 100 mg bid for 7 days (n = 6)): 0 n (%)
Hot flush ([2]; 100 mg bid for 7 days (n = 6)): 0 n (%)
Malaise ([2]; 100 mg bid for 7 days (n = 6)): 0 n (%)
Neutrophil count decreased ([2]; 100 mg bid for 7 days (n = 6)): 3 n (%) and 3 (50.0)^b n (%)
Rash ([2]; 100 mg bid for 7 days (n = 6)): 0 n (%)
White blood cell count increased ([2]; 100 mg bid for 7 days (n = 6)): 0 n (%)
tolerability ([2]; doses up to 200 mg daily for 7 days, healthy Japanese subjects): well tolerated
serious TEAEs or TEAEs resulting in discontinuation [2, 7]: no serious TEAEs or TEAEs resulting in discontinuation
severity of TEAEs [2, 7]: mild
Neutrophil counts recovered by ([2]; three subjects receiving 100 mg twice daily): ≤ 8 days
Mean peak inhibition of STAT5 phosphorylation, dose dependence (STAT5 phosphorylation): increased with increasing single doses of peficitinib
median tmax ([3]; healthy, fasted, mainly Caucasian men, 3–30 mg ref 11): 1 h
attainment of steady-state plasma levels by ([3]; multiple twice-daily dosing (30–200 mg twice daily), USA ref 11): ≤ 3 days
cumulative amounts excreted unchanged in urine, range ([3]; primarily Caucasian population in the USA, single oral doses of 30–200 mg ref 11): 3.9 to 22.1 mg
Any TEAE [4, 8]: 0 n (%)
Blood potassium increased [4, 8]: 0 n (%)
Diarrhea [4, 8]: 0 n (%)
White blood cell count increased [4, 8]: 0 n (%)
Any TEAE [4, 9]: 1 (16.7) n (%)
Blood potassium increased [4, 9]: 0 n (%)
Diarrhea [4, 9]: 1 (16.7)^b n (%)
White blood cell count increased [4, 9]: 0 n (%)
Any TEAE [4, 10]: 0 n (%)
Blood potassium increased [4, 10]: 0 n (%)
Diarrhea [4, 10]: 0 n (%)
White blood cell count increased [4, 10]: 0 n (%)
Any TEAE [4, 11]: 1 (16.7) n (%)
Blood potassium increased [4, 11]: 1 (16.7)^b n (%)
Diarrhea [4, 11]: 0 n (%)
White blood cell count increased [4, 11]: 0 n (%)
Any TEAE [4, 12]: 2 (33.3) n (%)
Blood potassium increased [4, 12]: 0 n (%)
Diarrhea [4, 12]: 0 n (%)
White blood cell count increased [4, 12]: 2 (33.3) n (%)
Any TEAE [4, 13]: 1 (16.7) n (%)
Blood potassium increased [4, 13]: 0 n (%)
Diarrhea [4, 13]: 0 n (%)
White blood cell count increased [4, 13]: 1 (16.7) n (%)
largest change: decrease in the subset of CD3+, CD45RA+ and total naïve cells [5]: 7.50%
CL/F, Mean (SD) [6, 14]: 108.5 (30.0) L/h
CL/F, Mean (SD) [6, 15]: 117.8 (23.6) L/h
CL/F, Mean (SD) [6, 16]: 133.1 (15.0) L/h
CL/F, Mean (SD) [6, 17]: 78.9 (13.5) L/h
CL/F, Mean (SD) [6, 18]: 79.8 (19.2) L/h
CL/F, Mean (SD) [6, 19]: 79.8 (8.2) L/h
Tmax ([6]; male, human, plasma, oral, median tmax, range, single-dose administration, both Japanese and Caucasian subjects): 1 to 2 h
geometric mean ratio for dose-normalized AUCinf, higher in Japanese versus Caucasian subjects ([6]; single doses 20, 60, 200 mg): 33.8–66.4%
geometric mean ratio for dose-normalized Cmax, higher in Japanese versus Caucasian subjects ([6]; single doses 20, 60, 200 mg): 45.7–98.8%
AUCinf higher in Japanese subjects compared with Caucasian subjects ([6]; single doses 20 to 200 mg): 49%
Cmax higher in Japanese subjects compared with Caucasian subjects ([6]; single doses 20 to 200 mg): 70%
Dose proportionality of Cmax and AUCinf ([6]; single doses, dose range of 20–200 mg): demonstrated
Aelast%, Mean (SD) [6, 14]: 14.2 %dose and 14.2 (3.6) %dose
Aelast, Mean (SD) [6, 14]: 2.9 (0.7) mg
Aelast%, Mean (SD) [6, 15]: 10.6 (3.6) %dose
Aelast, Mean (SD) [6, 15]: 6.4 (2.2) mg
Aelast%, Mean (SD) [6, 16]: 9.9 %dose and 9.9 (1.2) %dose
Aelast, Mean (SD) [6, 16]: 19.8 (2.4) mg
Aelast%, Mean (SD) [6, 17]: 16.8 %dose and 16.8 (4.1) %dose
Aelast, Mean (SD) [6, 17]: 3.4 (0.8) mg
Aelast%, Mean (SD) [6, 18]: 14.8 (2.8) %dose
Aelast, Mean (SD) [6, 18]: 8.9 (1.7) mg
Aelast%, Mean (SD) [6, 19]: 12.5 %dose and 12.5 (2.7) %dose
Aelast, Mean (SD) [6, 19]: 25.1 (5.4) mg
CL/F, Mean (SD) (Multiple-dose; Japanese, 10 mg bid, Day 1): 87.7 (23.6) L/h
CL/F, Mean (SD) (Multiple-dose; Japanese, 10 mg bid, Day 7): 71.0 (13.6) L/h
CL/F, Mean (SD) (Multiple-dose; Japanese, 30 mg bid, Day 1): 83.3 (14.6) L/h
CL/F, Mean (SD) (Multiple-dose; Japanese, 30 mg bid, Day 7): 69.6 (13.5) L/h
CL/F, Mean (SD) (Multiple-dose; Japanese, 100 mg bid, Day 1): 71.2 (8.7) L/h
CL/F, Mean (SD) (Multiple-dose; Japanese, 100 mg bid, Day 7): 55.7 (9.3) L/h
AUC12 on day 7 higher than AUC12 after the first dose (Multiple-dose; Japanese, 10–100 mg bid): 25–37%
Cmax on day 7 higher than Cmax after the first dose (Multiple-dose; Japanese, 10–100 mg bid): 13–28%
Steady-state plasma concentrations achieved by (Multiple-dose; Japanese, twice-daily dosing, visual prediction): ≤ 3 days
half-life at 7 day (Multiple-dose; male, human, plasma, oral): 360 to 444 min
half-life (Multiple-dose; male, human, plasma, oral, 10 mg): 360 min
AUC (Multiple-dose; [20]): 114 ng·h/mL
AUC (Multiple-dose; [21]): 145 ng·h/mL
Cmax (Multiple-dose; [20]): 28.5 ng/mL
Cmax (Multiple-dose; [21]): 36.4 ng/mL
Tmax (Multiple-dose; [20]): 1.5 h
Tmax (Multiple-dose; [21]): 2.5 h
half-life (Multiple-dose; male, human, plasma, oral, 30 mg): 366 min
AUC (Multiple-dose; [22]): 354 ng·h/mL
AUC (Multiple-dose; [23]): 444 ng·h/mL
Cmax (Multiple-dose; [22]): 93.5 ng/mL
Cmax (Multiple-dose; [23]): 106 ng/mL
Tmax (Multiple-dose; [22]): 2 h
Tmax (Multiple-dose; [23]): 2 h
half-life (Multiple-dose; male, human, plasma, oral, 100 mg): 444 min
AUC (Multiple-dose; [24]): 1340 ng·h/mL
AUC (Multiple-dose; [25]): 1830 ng·h/mL
Cmax (Multiple-dose; [24]): 383 ng/mL
Cmax (Multiple-dose; [25]): 483 ng/mL
Tmax (Multiple-dose; [24]): 2 h
Tmax (Multiple-dose; [25]): 2 h
Ae12%, Mean (SD) (Multiple-dose; Japanese, 10 mg bid, Day 1): 14.9 (4.4) %dose
Ae12, Mean (SD) (Multiple-dose; Japanese, 10 mg bid, Day 1): 1.5 (0.4) mg
Ae12%, Mean (SD) (Multiple-dose; Japanese, 10 mg bid, Day 7): 32.0 (3.4) %dose
Ae12, Mean (SD) (Multiple-dose; Japanese, 10 mg bid, Day 7): 3.2 (0.3) mg
Ae12%, Mean (SD) (Multiple-dose; Japanese, 30 mg bid, Day 1): 15.6 (4.0) %dose
Ae12, Mean (SD) (Multiple-dose; Japanese, 30 mg bid, Day 1): 4.7 (1.2) mg
Ae12%, Mean (SD) (Multiple-dose; Japanese, 30 mg bid, Day 7): 26.4 %dose and 26.4 (4.2) %dose
Ae12, Mean (SD) (Multiple-dose; Japanese, 30 mg bid, Day 7): 7.9 (1.3) mg
Ae12%, Mean (SD) (Multiple-dose; Japanese, 100 mg bid, Day 1): 19.2 (2.7) %dose
Ae12, Mean (SD) (Multiple-dose; Japanese, 100 mg bid, Day 1): 19.2 (2.7) mg
Ae12%, Mean (SD) (Multiple-dose; Japanese, 100 mg bid, Day 7): 37.7 %dose and 37.7 (9.8) %dose
Ae12, Mean (SD) (Multiple-dose; Japanese, 100 mg bid, Day 7): 37.7 (9.8) mg

Source: article PMC7181426 (Clinical Drug Investigation, 2020)
